Type in all cases: functional
Assay [1] relates to Mycobacterium tuberculosis. Nature of the assay: Antibacterial activity against ethambutol-resistant Mycobacterium tuberculosis H37Ra. The method, boiled down:
(§1)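 Broth microdilution in supplemented 7H9 (complete) medium with twofold drug dilutions. Inoculum 10^6 CFU/ml from cultures grown at 37°C to mid- or late-log phase. Incubated 21 days at 37°C, then turbidity inspected by eye against drug-free controls. MIC is the lowest concentration with no visible growth.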

Assay [2] concerns Mycobacterium tuberculosis. As to the kind of experiment: Antibacterial activity against isoniazid-resistant Mycobacterium tuberculosis H37Ra. The method, boiled down:
as §1

Assay [3] relates to Mycobacterium tuberculosis. Nature of the assay: Antibacterial activity against rifampin-resistant Mycobacterium tuberculosis H37Ra. The method, boiled down:
as §1

For assay [4], the system named is Mycobacterium tuberculosis. As to the kind of experiment: Antibacterial activity against pyrazinamide-resistant Mycobacterium tuberculosis H37Ra. The method, boiled down: as §1

≈ marks a conversion by molar mass, not a printed value.

`CC[C@@H](CO)NCCN[C@@H](CC)CO` [ETHAMBUTOL]: the MIC is more than 400 mg/L in assay [1], 5 mg/L (≈ 24.5 µM) in assay [2], 5 mg/L (≈ 24.5 µM) in assay [3] and 5 mg/L (≈ 24.5 µM) in assay [4].

Consider `NNC(=O)c1ccncc1` [ISONIAZID], for which the MIC in assay [1] is 0.2 mg/L (≈ 1.46 µM); in assay [2] it was more than 16 mg/L; in assay [3], 0.2 mg/L (≈ 1.46 µM); in assay [4], 0.2 mg/L (≈ 1.46 µM).

`NC(=O)c1cnccn1` [PYRAZINAMIDE]: the MIC in assay [1] was 50 mg/L (≈ 406 µM); in assay [2] it was 50 mg/L (≈ 406 µM); in assay [3] it was 50 mg/L (≈ 406 µM); in assay [4] it was more than 4000 mg/L.

With `CO[C@H]1/C=C/O[C@@]2(C)Oc3c(C)c(O)c4c(O)c(c(/C=N/N5CCN(C)CC5)c(O)c4c3C2=O)NC(=O)/C(C)=C\C=C\[C@H](C)[C@H](O)[C@@H](C)[C@@H](O)[C@@H](C)[C@H](OC(C)=O)[C@@H]1C` [RIFAMPIN], the MIC was 0.2 mg/L (≈ 0.243 µM) in assay [1], 0.2 mg/L (≈ 0.243 µM) in assay [2], 16 mg/L (≈ 19.4 µM) in assay [3] and 0.2 mg/L (≈ 0.243 µM) in assay [4].

By MIC is commonly meant the least concentration at which growth counts as inhibited. Low values mean a more susceptible organism, high ones a less susceptible organism.

(Values after ChEMBL document CHEMBL1649253, “New approach for drug susceptibility testing: monitoring the stress response of mycobacteria” (2009).)
